Source: ChEMBL document CHEMBL2169863, “Discovery, structure-activity relationship, and biological evaluation of noninhibitory small molecule chaperones of glucocerebrosidase” (J Med Chem, 2012)
Changes are numbered by the printed parent chain. Activity calls are given as the source filed them. Unless noted, the rule behind the calls is not given here.

How the values were obtained:
Plasma [1] = test: AUClast in C57BL/6 mouse plasma at 50 mg/kg, ip; assay type: ADME, organism-based; parameters: time 0 - last, dose 50 mg/kg, route intraperitoneal; conditions: in vivo
Method in brief: (§1)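 Male C57BL/6 mice, 18−26 g, given a single ip dose of 50 mpk in 20% PEG 400 + 80% (20% HP-β-CD). Plasma, brain and liver were sampled, and brain and liver were homogenized in 3 volumes of PBS pH 7.4 (dilution factor 4). Analysis was by LC−MS/MS. Mean profiles N = 3.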

Brain [2] = test: Half life in C57BL/6 mouse brain at 50 mg/kg, ip; assay type: ADME, organism-based; parameters: dose 50 mg/kg, route intraperitoneal; conditions: in vivo; method in brief: as §1
Brain [3] = test: Cmax in C57BL/6 mouse brain at 50 mg/kg, ip; assay type: ADME, organism-based; parameters: dose 50 mg/kg, route intraperitoneal; conditions: in vivo; method in brief: as §1
[4] = Activation of alpha-galactosidase using 4-MU-alpha-galactose as substrate
[5] = tested on: T1, Lysosomal acid glucosylceramidase (Homo sapiens), P04062 [N409S]; test: Activation of Glucocerebrosidase N370S/N370S mutant translocation to lysosome in Gaucher patient dermal fibroblasts incubated for 6 days by LAMP2 colocalization-based laser scanning confocal microscopic analysis relative to vehicle-treated control
T1 sequence (whole entry): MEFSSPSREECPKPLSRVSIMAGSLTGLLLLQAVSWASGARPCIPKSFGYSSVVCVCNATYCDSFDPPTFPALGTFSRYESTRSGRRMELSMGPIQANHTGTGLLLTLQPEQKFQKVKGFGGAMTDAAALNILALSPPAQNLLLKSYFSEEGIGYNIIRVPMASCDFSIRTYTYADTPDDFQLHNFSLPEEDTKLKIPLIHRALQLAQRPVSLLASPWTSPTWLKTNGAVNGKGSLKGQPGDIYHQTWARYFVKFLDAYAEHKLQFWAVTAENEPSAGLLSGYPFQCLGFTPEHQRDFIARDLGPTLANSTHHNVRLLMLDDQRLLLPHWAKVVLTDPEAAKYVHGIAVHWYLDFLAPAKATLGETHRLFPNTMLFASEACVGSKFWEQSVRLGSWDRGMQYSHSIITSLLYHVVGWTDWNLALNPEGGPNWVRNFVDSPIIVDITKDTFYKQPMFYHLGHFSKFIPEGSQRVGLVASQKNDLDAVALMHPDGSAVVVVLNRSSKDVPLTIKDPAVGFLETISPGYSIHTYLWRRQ
Method in brief: (§2)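 N370S/N370S Gaucher dermal fibroblasts were treated 6 days at 1, 5 or 25 μM, with DMSO vehicle control. Cells were fixed in 3% paraformaldehyde, permeabilized with Triton-X and stained with anti-GCase R386 (Alexa555), anti-LAMP-2 (Alexa488) and DAPI. Confocal imaging used constant laser settings, scoring GCase/LAMP-2 colocalization.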

[6] = tested on: T1, Lysosomal acid glucosylceramidase (Homo sapiens), P04062 [N409S]; test: Activation of Glucocerebrosidase N370S/N370S mutant translocation to lysosome in Gaucher patient dermal fibroblasts at 5 uM incubated for 6 days by LAMP2 colocalization-based laser scanning confocal microscopic analysis relative to vehicle-treated control; method in brief: as §2
Liver [7] = test: Metabolic stability in CD1 mouse liver microsomes assessed as compound remaining at 1 uM after 60 mins by LC/MS/MS analysis in absence of NADPH; assay type: ADME, Microsome; conditions: 1 h
Method in brief: (§3)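 Compound at 1 μM was incubated in duplicate with CD-1 mouse liver microsomes at 37 °C in 100 mM potassium phosphate pH 7.4 with 3 mM MgCl₂, with or without 2 mM NADPH, for 60 min. Reaction was quenched in cold acidified MeCN with internal standard. Parent was quantified by LC−MS/MS as percent of time zero.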

Liver [8] = test: Half life in C57BL/6 mouse liver at 50 mg/kg, ip; assay type: ADME, organism-based; parameters: dose 50 mg/kg, route intraperitoneal; conditions: in vivo; method in brief: as §1
Homo sapiens = species: Homo sapiens; test: Activation of Glucocerebrosidase N370S/N370S mutant translocation to lysosome in Gaucher patient dermal fibroblasts at 5 uM incubated for 6 days by LAMP2 co-localization-based laser scanning confocal microscopic analysis relative to vehicle-treated control
[9] = molecular target: Lysosomal alpha-glucosidase (Homo sapiens) (UniProt P10253); test: Activation of alpha-glucosidase using 4-MU-alpha-glucose as substrate
Brain [10] = test: AUClast in C57BL/6 mouse brain at 50 mg/kg, ip; assay type: ADME, organism-based; parameters: dose 50 mg/kg, route intraperitoneal, time 0 - last; conditions: in vivo; method in brief: as §1
[11] = Cytotoxicity against human dermal fibroblasts isolated from Gcase N370S carrier at 5 uM after 6 days; assay type: cell-based; conditions: fibroblast, 144 h
Method in brief: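 Fibroblasts of the stated genotype were seeded at 5000 cells/well. After 1 day they were switched to OPTI-MEM with 5% FBS and treated 6 days with compound. Viability was read by CellTiter-Glo luminescence on a parallel plate.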

Plasma [12] = test: Tmax in C57BL/6 mouse plasma at 50 mg/kg, ip; assay type: ADME, organism-based; parameters: dose 50 mg/kg, route intraperitoneal; conditions: in vivo; method in brief: as §1
Caco-2 [13] = test: Efflux ratio of apparent permeability from basal to apical to apical to basal side of human Caco2 cells after 2 hrs; assay type: ADME, cell-based; conditions: caco-2, 2 h
Method in brief: (§4)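 Caco-2 monolayers were grown 3 weeks, with integrity checked by Lucifer yellow. Compound was added apically (pH 6.5 HBSS/HEPES/glucose buffer) or basolaterally (pH 7.4) and incubated 2 h. Transfer was quantified by LC−MS/MS and expressed as P_app. Efflux ratio is P_app B→A over A→B.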

Brain [14] = test: AUC (infinity) in C57BL/6 mouse brain at 50 mg/kg, ip; assay type: ADME, organism-based; parameters: dose 50 mg/kg, route intraperitoneal, time infinity; conditions: in vivo; method in brief: as §1
Plasma [15] = test: AUC (infinity) in C57BL/6 mouse plasma at 50 mg/kg, ip; assay type: ADME, organism-based; parameters: time infinity, dose 50 mg/kg, route intraperitoneal; conditions: in vivo; method in brief: as §1
Liver [16] = test: Cmax in C57BL/6 mouse liver at 50 mg/kg, ip; assay type: ADME, organism-based; parameters: dose 50 mg/kg, route intraperitoneal; conditions: in vivo; method in brief: as §1
Liver [17] = test: Tmax in C57BL/6 mouse liver at 50 mg/kg, ip; assay type: ADME, organism-based; parameters: dose 50 mg/kg, route intraperitoneal; conditions: in vivo; method in brief: as §1
Liver [18] = test: Metabolic stability in CD1 mouse liver microsomes assessed as compound remaining at 1 uM after 60 mins by LC/MS/MS analysis in presence of NADPH; assay type: ADME, Microsome; conditions: 1 h; method in brief: as §3
[19] = tested on: T1, Lysosomal acid glucosylceramidase (Homo sapiens), P04062 [N409S]; test: Activation of wild type glucocerebrosidase translocation to lysosome in human dermal fibroblast isolated from N370S carrier incubated for 6 days by LAMP2 co-localization-based laser scanning confocal microscopic analysis relative to vehicle-treated control
[20] = molecular target: T2, Lysosomal acid glucosylceramidase (Homo sapiens) (UniProt P04062); test: Activation of wild type glucocerebrosidase translocation to lysosome in human dermal fibroblast incubated for 6 days by LAMP2 colocalization-based laser scanning confocal microscopic analysis relative to vehicle-treated control
T2 sequence (whole entry): T1 sequence (whole entry) with S409N

Caco-2 [21] = test: Apparent permeability of the compound from apical to basal side of human Caco2 cells after 2 hrs; assay type: ADME, cell-based; conditions: caco-2, 2 h; method in brief: as §4

- AUClast (Plasma [1]): 434 ng·h/mL
- t1/2 (Brain [2]): 18.2 h
- Cmax (Brain [3]): 2.76 µM
- Activity [4]: inactive
- Activity [5]: Active
- Activity [6]: Active
- Stability (Liver [7]): 42%
- t1/2 (Liver [8]): 28.9 h
- Activity (Homo sapiens): Active
- Activity [9]: inactive
- AUClast (Brain [10]): 1260 ng·h/mL
- Tmax (Plasma [12]): 0.25 h
- Ratio (Caco-2 [13]): 0.3
- AUC (Brain [14]): 1390 ng·h/mL
- AUC (Plasma [15]): 474 ng·h/mL
- Cmax (Liver [16]): 17.3 µM
- Tmax (Liver [17]): 0.25 h
- Stability (Liver [18]): 45%
- Activity [19]: Active
- Activity [20]: Active
- Papp (Caco-2 [21]): 6 ×10⁻⁶ cm/s
SMILES: C#Cc1ccc(NC(=O)c2cnn3c(C)cc(C)nc23)cc1
- Activity [11]: Non-toxic
